From ChEMBL document CHEMBL1123812, “Pyrroloisoquinoline antidepressants. 2. In-depth exploration of structure-activity relationships” (J Med Chem, 1987)
Activity calls are given as the source filed them.

Tests used:
[1] = biological target: D(2) dopamine receptor (Rattus norvegicus) (UniProt P61169); assay: Binding affinity towards dopamine receptor D2 at 1.0 uM concentration
Procedure, shortened: (§1)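 Rat brain crude synaptic membranes in 20 mM NaHEPES pH 7.5. Ligands: α1 cortex […] 0.4 nM, nonspecific with (-)-NE 100 μM, 30 min at 25 °C. […] D2 striatum [3H]spiperone 0.05 nM with (+)-butaclamol 1 μM, 45 min at 37 °C. S1 cortex [3H]5-HT 1 nM plus glutathione and MgCl2, with 5-HT 10 μM, 20 min at 37 °C. […] Samples filtered on GF/B and counted.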

[2] = biological target: Norepinephrine transporter (Rattus norvegicus, UniProt Q9WTR4); assay: Inhibition of uptake of tritiated norepinephrine (NE) in rat synaptosomes; assay type: subcellular, Brain
[3] = biological target: Serotonin 1 (5-HT1) receptor (Rattus norvegicus) (UniProt P28564+P30940+P19327+P28565); assay: Binding affinity towards serotonin S1 receptor at 1.0 uM; assay type: protein assay; procedure, shortened: as §1
[4] = biological target: Serotonin 2 (5-HT2) receptor (Rattus norvegicus) (UniProt P30994+P08909+P14842); assay: Binding affinity towards 5-hydroxytryptamine 2 receptor at 1.0 uM concentration; assay type: protein assay; procedure, shortened: as §1
[5] = species: Mus musculus; assay: Antagonism of tetrabenazine (TBZ)-induced depression in mice measured for ptosis; assay type: functional; settings: Mus musculus; read-out: ED50
Procedure, shortened: (§2)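 Nonfasted male Swiss Webster mice, 18–24 g, ten per dose level and in saline controls. Test compound given ip 30 min before tetrabenazine 32 mg/kg ip; dose expressed as free base. Motor activity and ptosis scored. Control response ≤90% corrected by Abbott's formula.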

[6] = biological target: T1, Adrenergic receptor alpha-1 (Rattus norvegicus, UniProt P15823+P23944+P43140); assay: Binding affinity towards alpha-1 adrenergic receptor; assay type: protein assay
T1 sequence (P15823 whole entry): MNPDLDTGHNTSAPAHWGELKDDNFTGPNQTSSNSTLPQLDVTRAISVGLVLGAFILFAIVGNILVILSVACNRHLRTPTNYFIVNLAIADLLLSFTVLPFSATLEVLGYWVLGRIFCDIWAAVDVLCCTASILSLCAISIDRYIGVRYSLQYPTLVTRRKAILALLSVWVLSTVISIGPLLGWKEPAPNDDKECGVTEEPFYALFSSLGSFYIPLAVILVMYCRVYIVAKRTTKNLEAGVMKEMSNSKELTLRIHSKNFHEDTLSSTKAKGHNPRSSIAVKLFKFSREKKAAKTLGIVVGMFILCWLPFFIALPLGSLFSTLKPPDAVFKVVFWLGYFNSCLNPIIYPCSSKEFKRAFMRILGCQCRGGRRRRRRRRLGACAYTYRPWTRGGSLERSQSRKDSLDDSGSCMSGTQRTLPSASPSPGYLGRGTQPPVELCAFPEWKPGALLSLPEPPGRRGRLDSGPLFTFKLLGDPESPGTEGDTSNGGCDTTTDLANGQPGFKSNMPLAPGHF
T1 sequence (P23944 whole entry): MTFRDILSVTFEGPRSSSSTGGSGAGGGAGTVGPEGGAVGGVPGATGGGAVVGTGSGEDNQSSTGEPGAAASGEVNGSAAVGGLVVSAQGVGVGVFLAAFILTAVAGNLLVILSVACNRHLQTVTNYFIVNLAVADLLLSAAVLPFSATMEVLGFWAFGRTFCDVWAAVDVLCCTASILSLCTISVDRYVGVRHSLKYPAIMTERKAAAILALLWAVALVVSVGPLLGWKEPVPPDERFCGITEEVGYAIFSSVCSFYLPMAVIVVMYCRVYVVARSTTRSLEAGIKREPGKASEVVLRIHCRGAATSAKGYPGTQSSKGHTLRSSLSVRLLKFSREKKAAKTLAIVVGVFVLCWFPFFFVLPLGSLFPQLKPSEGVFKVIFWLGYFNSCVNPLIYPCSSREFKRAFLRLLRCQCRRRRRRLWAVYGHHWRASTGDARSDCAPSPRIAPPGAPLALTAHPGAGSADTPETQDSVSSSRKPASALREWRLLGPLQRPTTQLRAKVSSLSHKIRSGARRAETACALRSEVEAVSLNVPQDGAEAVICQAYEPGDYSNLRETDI
T1 sequence (P43140 whole entry): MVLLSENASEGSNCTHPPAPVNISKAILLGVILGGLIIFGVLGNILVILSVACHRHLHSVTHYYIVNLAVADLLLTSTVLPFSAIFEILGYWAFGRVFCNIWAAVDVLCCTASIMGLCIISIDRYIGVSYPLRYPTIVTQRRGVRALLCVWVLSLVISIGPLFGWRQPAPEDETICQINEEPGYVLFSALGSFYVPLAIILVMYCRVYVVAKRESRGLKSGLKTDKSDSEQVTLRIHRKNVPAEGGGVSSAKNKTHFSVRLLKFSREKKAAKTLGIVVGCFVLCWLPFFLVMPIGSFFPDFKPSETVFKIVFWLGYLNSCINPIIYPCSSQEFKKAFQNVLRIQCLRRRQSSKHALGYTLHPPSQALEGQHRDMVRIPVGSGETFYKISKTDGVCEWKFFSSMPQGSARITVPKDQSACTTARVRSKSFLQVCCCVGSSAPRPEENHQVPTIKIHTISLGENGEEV

[7] = biological target: Sodium-dependent dopamine transporter (Rattus norvegicus, UniProt P23977); assay: Inhibition of the uptake of tritiated dopamine (DA) in rat synaptosomes; assay type: subcellular, Brain
[8] = species: Mus musculus; assay: Antagonism of tetrabenazine (TBZ)-induced depression measured in mice by motor activity; assay type: functional; settings: Mus musculus; read-out: ED50; procedure, shortened: as §2
[9] = species: Mus musculus; assay: Gross behavioral effects ascertained in mice; W indicates weak stimulant or depressant activity of little significance.; assay type: functional, organism-based
Procedure, shortened: (§3)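 Male Swiss Webster mice, 18–24 g, three per dose, given ip doses of 1, 3, 10, 30, 100 and 300 mg/kg. Observed for gross behavior and held for 4 days. Scored as weak (W), stimulant (S), depressant (D) or convulsant (C).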

[10] = test system: Mus musculus; assay: Ability to antagonise intraperitoneal dose; inactive (<10% antagonism) at 30 mg/kg is represented as I-30.; assay type: functional, organism-based; set-up: dose 30 mg/kg; procedure, shortened: as §2
[11] = biological target: Sodium-dependent serotonin transporter (Rattus norvegicus) (UniProt P31652); assay: Inhibition of tritiated serotonin(5-HT) uptake at 0.1 uM concentration; assay type: functional
Procedure, shortened: (§4)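 Male Wistar rat brain synaptosomes (P2 fraction): hypothalamus for NE, striatum for DA, cerebral cortex for 5-HT. Buffer is Tris- or HEPES-buffered salt medium with glucose, ascorbate and nialamide, pH 7.4 at 37 °C. Preincubated 10 min at 37 °C with compound. Uptake started with [3H]NE 100–300 nM, [3H]DA 50–300 nM or [3H]5-HT 100–200 nM, incubated 3 min (DA) or 6–10 min (NE, 5-HT). Blanks held on ice. Filtered, counted by scintillation.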

[12] = biological target: Sodium-dependent dopamine transporter (Rattus norvegicus) (UniProt P23977); assay: Inhibition of tritiated dopamine (DA) uptake at 0.1 uM concentration; assay type: functional; procedure, shortened: as §4
[13] = species: Rattus norvegicus; assay: Ability to inhibit the uptake of tritiated norepinephrine (NE) at 0.1 uM concentration; assay type: functional; procedure, shortened: as §4
[14] = biological target: Sodium-dependent serotonin transporter (Rattus norvegicus) (UniProt P31652); assay: Ability to inhibit the uptake of [3H]- serotonin(5-HT) 0.1 uM concentration at rat brain synaptosomes; assay type: functional, subcellular; procedure, shortened: as §4
[15] = biological target: Norepinephrine transporter (Rattus norvegicus) (UniProt Q9WTR4); assay: Ability to inhibit the uptake of [3H]norepinephrine (NE) 0.1 uM concentration at rat brain synaptosomes; assay type: functional, subcellular; procedure, shortened: as §4
[16] = test system: Mus musculus; assay: Ability to antagonise intraperitoneal dose; inactive (<10% antagonism) at 30 mgjkg is represented as I-30.; assay type: functional, organism-based; procedure, shortened: as §2
[17] = biological target: Sodium-dependent dopamine transporter (Rattus norvegicus) (UniProt P23977); assay: Ability to inhibit the uptake of [3H]dopamine (DA) 0.1 uM concentration at rat brain synaptosomes; assay type: functional, subcellular; procedure, shortened: as §4
[18] = biological target: Serotonin 2 (5-HT2) receptor (Rattus norvegicus, UniProt P30994+P08909+P14842); assay: Binding affinity towards 5-hydroxytryptamine 2 receptor; assay type: protein assay
[19] = species: Mus musculus; assay: Gross behavioral effects ascertained in mice; S indicates significant stimulant properties.; assay type: functional, organism-based; procedure, shortened: as §3
[20] = biological target: Adrenergic receptor alpha-2 (Rattus norvegicus) (UniProt P22086+P19328+P22909); assay: Binding affinity towards alpha-2 adrenergic receptor at 1.0 uM concentration; assay type: protein assay
[21] = biological target: Adrenergic receptor alpha-1 (Rattus norvegicus) (UniProt P15823+P23944+P43140); assay: Binding affinity towards alpha-1 adrenergic receptor at 1.0 uM concentration; assay type: protein assay; procedure, shortened: as §1
[22] = biological target: Muscarinic acetylcholine receptor (Rattus norvegicus) (UniProt P08482+P08483+P08485+P08911+P10980); assay: Binding affinity towards Muscarinic acetylcholine receptor at 1.0 uM concentration; assay type: protein assay

Sodium-dependent dopamine transporter (Rattus norvegicus), sequence (P23977 whole entry): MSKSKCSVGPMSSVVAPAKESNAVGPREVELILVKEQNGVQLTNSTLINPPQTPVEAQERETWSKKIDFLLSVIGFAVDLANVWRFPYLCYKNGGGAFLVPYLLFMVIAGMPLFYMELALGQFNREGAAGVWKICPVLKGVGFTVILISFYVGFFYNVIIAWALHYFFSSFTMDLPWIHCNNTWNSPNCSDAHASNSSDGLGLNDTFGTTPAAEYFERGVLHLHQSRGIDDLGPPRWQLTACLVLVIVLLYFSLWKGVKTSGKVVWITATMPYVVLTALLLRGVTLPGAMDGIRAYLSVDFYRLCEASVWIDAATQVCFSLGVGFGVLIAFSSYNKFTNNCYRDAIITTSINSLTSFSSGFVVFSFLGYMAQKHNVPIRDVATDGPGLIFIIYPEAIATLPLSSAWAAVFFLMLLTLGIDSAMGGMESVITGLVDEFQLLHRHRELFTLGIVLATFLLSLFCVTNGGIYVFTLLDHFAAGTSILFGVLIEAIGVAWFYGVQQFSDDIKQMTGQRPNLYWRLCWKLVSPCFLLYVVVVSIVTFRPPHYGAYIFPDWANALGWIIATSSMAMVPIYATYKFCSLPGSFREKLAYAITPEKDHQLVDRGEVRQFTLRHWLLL
D(2) dopamine receptor (Rattus norvegicus), sequence (P61169 whole entry): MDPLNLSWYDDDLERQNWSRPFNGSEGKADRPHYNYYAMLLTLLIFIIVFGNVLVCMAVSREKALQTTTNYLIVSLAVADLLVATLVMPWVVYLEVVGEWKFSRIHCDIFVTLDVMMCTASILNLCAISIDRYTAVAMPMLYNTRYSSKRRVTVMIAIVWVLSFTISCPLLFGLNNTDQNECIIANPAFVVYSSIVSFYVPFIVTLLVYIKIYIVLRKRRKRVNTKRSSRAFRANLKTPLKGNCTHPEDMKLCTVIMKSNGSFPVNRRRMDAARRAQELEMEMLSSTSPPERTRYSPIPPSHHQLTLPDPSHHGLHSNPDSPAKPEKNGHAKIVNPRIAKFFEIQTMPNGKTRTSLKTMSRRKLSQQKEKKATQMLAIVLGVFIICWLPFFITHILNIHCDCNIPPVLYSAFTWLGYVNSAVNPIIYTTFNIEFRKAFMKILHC
Norepinephrine transporter (Rattus norvegicus), sequence (Q9WTR4 as listed by the source): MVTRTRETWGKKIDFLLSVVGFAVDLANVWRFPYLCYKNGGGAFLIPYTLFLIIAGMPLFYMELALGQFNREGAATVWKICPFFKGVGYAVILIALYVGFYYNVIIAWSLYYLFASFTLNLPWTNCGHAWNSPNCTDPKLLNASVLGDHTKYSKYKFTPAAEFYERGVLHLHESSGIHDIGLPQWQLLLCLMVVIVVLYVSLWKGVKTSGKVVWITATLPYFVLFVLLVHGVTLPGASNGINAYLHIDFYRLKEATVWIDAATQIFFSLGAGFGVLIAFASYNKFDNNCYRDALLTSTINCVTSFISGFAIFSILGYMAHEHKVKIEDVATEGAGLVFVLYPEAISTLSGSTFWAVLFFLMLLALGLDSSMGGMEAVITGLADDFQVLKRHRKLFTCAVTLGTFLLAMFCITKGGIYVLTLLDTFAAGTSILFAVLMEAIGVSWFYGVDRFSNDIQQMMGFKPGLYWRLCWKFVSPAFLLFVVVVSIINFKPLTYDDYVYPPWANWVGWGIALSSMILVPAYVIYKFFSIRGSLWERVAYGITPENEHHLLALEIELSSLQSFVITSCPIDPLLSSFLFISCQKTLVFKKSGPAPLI
Sodium-dependent serotonin transporter (Rattus norvegicus), sequence (P31652 whole entry): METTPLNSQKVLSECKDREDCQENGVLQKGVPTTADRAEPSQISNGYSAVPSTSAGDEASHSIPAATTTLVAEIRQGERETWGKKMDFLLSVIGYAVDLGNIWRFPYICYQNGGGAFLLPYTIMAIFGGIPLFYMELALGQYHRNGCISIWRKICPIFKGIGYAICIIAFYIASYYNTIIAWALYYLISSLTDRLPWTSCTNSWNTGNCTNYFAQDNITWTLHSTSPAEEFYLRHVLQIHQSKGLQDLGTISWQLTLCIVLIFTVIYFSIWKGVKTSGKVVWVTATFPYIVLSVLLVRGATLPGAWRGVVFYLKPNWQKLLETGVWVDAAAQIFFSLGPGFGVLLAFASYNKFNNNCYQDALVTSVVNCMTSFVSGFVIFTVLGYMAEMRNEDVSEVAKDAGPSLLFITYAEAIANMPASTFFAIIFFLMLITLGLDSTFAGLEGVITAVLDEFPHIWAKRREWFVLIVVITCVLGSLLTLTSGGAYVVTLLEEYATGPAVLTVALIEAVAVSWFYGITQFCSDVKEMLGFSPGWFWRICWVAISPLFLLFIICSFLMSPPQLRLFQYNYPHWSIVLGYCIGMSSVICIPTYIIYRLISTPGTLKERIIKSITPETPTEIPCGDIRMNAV
Serotonin 2 (5-HT2) receptor (Rattus norvegicus), sequence (P08909 whole entry, looked up): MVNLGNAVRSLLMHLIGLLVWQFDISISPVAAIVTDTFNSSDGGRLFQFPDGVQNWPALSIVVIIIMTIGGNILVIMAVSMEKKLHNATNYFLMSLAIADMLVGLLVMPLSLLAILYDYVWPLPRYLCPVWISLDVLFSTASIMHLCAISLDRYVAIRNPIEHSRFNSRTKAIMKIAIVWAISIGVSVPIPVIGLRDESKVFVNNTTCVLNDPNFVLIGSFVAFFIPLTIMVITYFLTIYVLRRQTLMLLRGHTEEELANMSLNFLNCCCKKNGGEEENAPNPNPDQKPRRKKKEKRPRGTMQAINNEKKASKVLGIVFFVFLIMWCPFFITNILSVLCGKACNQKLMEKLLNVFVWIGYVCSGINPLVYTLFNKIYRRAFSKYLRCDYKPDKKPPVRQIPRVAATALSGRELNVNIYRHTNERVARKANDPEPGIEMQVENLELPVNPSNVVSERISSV
Serotonin 2 (5-HT2) receptor (Rattus norvegicus), sequence (P14842 whole entry, looked up): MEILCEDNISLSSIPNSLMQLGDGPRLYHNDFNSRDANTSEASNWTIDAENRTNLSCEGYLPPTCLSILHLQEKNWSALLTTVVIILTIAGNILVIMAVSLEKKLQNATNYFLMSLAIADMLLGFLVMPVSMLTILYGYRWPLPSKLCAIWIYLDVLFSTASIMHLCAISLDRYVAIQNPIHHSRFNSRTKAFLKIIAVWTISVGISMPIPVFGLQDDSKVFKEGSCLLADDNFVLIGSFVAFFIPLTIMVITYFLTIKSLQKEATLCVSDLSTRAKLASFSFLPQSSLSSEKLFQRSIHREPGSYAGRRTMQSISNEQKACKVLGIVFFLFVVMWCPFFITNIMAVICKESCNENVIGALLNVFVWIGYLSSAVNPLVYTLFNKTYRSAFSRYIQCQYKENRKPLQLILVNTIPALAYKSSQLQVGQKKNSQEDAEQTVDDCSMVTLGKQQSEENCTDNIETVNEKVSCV
Serotonin 2 (5-HT2) receptor (Rattus norvegicus), sequence (P30994 whole entry, looked up): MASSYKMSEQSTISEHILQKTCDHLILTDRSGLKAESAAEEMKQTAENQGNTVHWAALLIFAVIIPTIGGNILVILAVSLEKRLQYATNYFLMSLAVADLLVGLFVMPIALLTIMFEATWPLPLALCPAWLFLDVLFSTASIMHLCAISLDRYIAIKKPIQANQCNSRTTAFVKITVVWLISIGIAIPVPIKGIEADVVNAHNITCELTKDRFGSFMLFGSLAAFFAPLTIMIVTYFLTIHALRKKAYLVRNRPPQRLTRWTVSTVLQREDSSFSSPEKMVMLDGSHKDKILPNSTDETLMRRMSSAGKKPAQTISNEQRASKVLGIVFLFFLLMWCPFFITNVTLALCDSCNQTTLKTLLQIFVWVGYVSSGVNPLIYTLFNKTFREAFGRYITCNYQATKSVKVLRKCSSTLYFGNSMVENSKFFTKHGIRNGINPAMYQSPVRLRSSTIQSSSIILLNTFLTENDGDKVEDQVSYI
Sodium-dependent dopamine transporter, sequence (P23977 whole entry): as the sequence (P23977 whole entry) above
Norepinephrine transporter, sequence (Q9WTR4 whole entry): as the sequence (Q9WTR4 as listed by the source) above

SMILES: Br.COc1cc([C@@H]2CN3CCC[C@@H]3c3ccccc32)cc(OC)c1OC
- inhibition [1]: 17%
- Ki [2]: 164 nM
- inhibition [3]: 31%
- inhibition [4]: 2%
- ED50 [5]: 2.5 mg/kg
- Ki [6]: 29 nM
- Ki [7]: ~2000 nM
- ED50 [8]: > 60 mg/kg
- behavior [9]: Partial stimulant

SMILES: COc1ccc([C@@H]2CN3CCC[C@H]3c3ccccc32)cc1OC
- ED50 [10]: inactive
- ED50 [5]: 29.4 mg/kg
- inhibition [11]: 27%
- inhibition [12]: 11%
- Inhibition [13]: 9%
- behavior [9]: Weak

SMILES: COc1ccccc1[C@@H]1CN2CCC[C@@H]2c2ccccc21
- inhibition [3]: 45%
- inhibition [4]: 74%
- ED50 [5]: ~0.3 mg/kg
- ED50 [8]: ~0.6 mg/kg
- behavior [9]: Partial stimulant

SMILES: C[C@@H]1[C@@H](c2ccccc2)c2ccccc2[C@@H]2CCCN12
- inhibition [14]: 12%
- ED50 [10]: inactive
- inhibition [15]: 4%
- ED50 [16]: inactive
- inhibition [17]: 0%
- behavior [9]: Weak

SMILES: FC(F)(F)c1cccc([C@@H]2CN3CCC[C@H]3c3ccccc32)c1
- inhibition [14]: 9%
- inhibition [15]: 23%
- ED50 [16]: inactive
- Ki [6]: 86 nM
- inhibition [17]: 8%
- Ki [18]: 29 nM
- behavior [9]: Partial stimulant

SMILES: c1ccc([C@@H]2CN3CCC[C@@H]3c3ccccc32)cc1
- inhibition [14]: 16%
- ED50 [10]: inactive
- inhibition [15]: 4%
- ED50 [16]: inactive
- inhibition [17]: 6%
- behavior [9]: Partial stimulant

SMILES: c1ccc([C@@H]2CN3CCC[C@@H]3c3ccccc32)cc1 (stereo in doubt; (+)-7b)
- behavior [19]: Stimulant
- inhibition [1]: 40%
- inhibition [20]: 64%

SMILES: CNCCC(Oc1ccc(C(F)(F)F)cc1)c1ccccc1 (stereo unspecified)
- inhibition [1]: 12%
- inhibition [3]: 13%

SMILES: O=C(CCCN1CCC(O)(c2ccc(Cl)cc2)CC1)c1ccc(F)cc1
- inhibition [3]: 58%

SMILES: Br.CSc1ccc([C@@H]2CN3CCC[C@H]3c3ccccc32)cc1
- inhibition [1]: 28%
- ED50 [5]: 10.9 mg/kg
- inhibition [21]: 43%
- inhibition [22]: 0%
- ED50 [8]: > 75 mg/kg

SMILES: Br.Clc1cccc([C@@H]2CN3CCC[C@@H]3c3ccccc32)c1
- behavior [19]: Stimulant
- Ki [2]: 0.45 nM
- ED50 [5]: < 1 mg/kg
- Ki [7]: 2.5 nM
- Ki [18]: 49 nM
- ED50 [8]: ~0.1 mg/kg
